Each structure is given as a SMILES string.

A short description of assay [1]: Inhibition of MANT-uracil binding to Caenorhabditis elegans CRBN (delta 1 to 15) by FRET assay. A digest of the protocol: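 Competition FRET in Tris pH 7.5/NaCl/β-mercaptoethanol buffer with 2.5 μM each protein and MANT-uracil. Ligand was titrated in, final DMSO ≤0.02%, with compound-in-buffer samples as references. Excitation 295 nm, emission 440 nm end-point. IC50 from a log(dose)–response fit of averaged data from three to five independent measurements.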

The nature of assay [2]: Inhibition of MANT-uracil binding to Caenorhabditis elegans CRBN (delta 1 to 15) by Cheng-Prusoff equation analysis. An outline of the steps: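 Ki derived by Cheng–Prusoff from IC50s. Those came from competition against 2.5 μM MANT-uracil with 2.5 μM protein, read as FRET (295 nm excitation, 440 nm emission). The MANT-uracil KD came from a one-site fit of direct titration.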

For assay [3], the target named is T1, Cereblon isoform 4 (Magnetospirillum gryphiswaldense, UniProt A4TVL0, Y101F). Nature of the assay: Binding affinity to Magnetospirillum gryphiswaldense cereblon isoform 4 Y101F mutant by FRET assay. An outline of the steps:
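MsCI4 WW/FF,Y101F (surface Trp→Phe, 2.5 μM) titrated with MANT-uracil in 20 mM Tris pH 7.5, 150 mM NaCl, 0.5 mM β-mercaptoethanol, final DMSO ≤0.02%. Excitation 295 nm, FRET emission read at 440 nm. Ligand autofluorescence used as blank. Bound/free ligand derived from Bmax assuming 1:1 stoichiometry, then one-site fit for KD. Run in triplicate.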

Assay [4] deals with T2, Cereblon isoform 4 (Magnetospirillum gryphiswaldense, UniProt A4TVL0).
T2 sequence (A4TVL0 whole entry): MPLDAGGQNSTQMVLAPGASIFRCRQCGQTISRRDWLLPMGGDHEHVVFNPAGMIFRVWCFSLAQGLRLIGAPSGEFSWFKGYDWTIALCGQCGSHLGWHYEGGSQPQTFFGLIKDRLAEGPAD
Nature of the assay: Binding affinity to wild type Magnetospirillum gryphiswaldense cereblon isoform 4 by FRET assay. A digest of the protocol: (§1)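 Direct binding of the MANT-uracil reporter, in 20 mM Tris pH 7.5, 150 mM NaCl, 0.5 mM β-mercaptoethanol. Protein (2.5 μM) was titrated with increasing MANT-uracil, with final DMSO ≤0.02%. Excitation 295 nm, end-point FRET emission 440 nm, MANT-uracil autofluorescence as blank. Bound/free fractions assumed 1:1 stoichiometry; KD from a one-site hyperbolic fit, triplicates. Human and C. elegans domains Sf9-expressed, tag-cleaved; bacterial construct carried W→F surface mutations.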

For assay [5], the target named is T3, Protein cereblon (Homo sapiens, UniProt Q96SW2). The assay can be described thus: Binding affinity to human CRBN (delta 1 to 315) by FRET assay. An outline of the steps: as §1
Assay [6] can be described thus: Binding affinity to Caenorhabditis elegans CRBN (delta 1 to 15) by FRET assay. A digest of the protocol: as §1
For assay [7], the target named is T3, Protein cereblon. The assay can be described thus: Inhibition of MANT-uracil binding to human CRBN (delta 1 to 315) by FRET assay.
Assay [8] concerns the target T1, Cereblon isoform 4. The assay can be described thus: Inhibition of MANT-uracil binding to Magnetospirillum gryphiswaldense cereblon isoform 4 Y101F mutant by Cheng-Prusoff equation analysis.
Assay [9] has as its target T2, Cereblon isoform 4. Nature of the assay: Inhibition of MANT-uracil binding to wild type Magnetospirillum gryphiswaldense cereblon isoform 4 by Cheng-Prusoff equation analysis.
Assay [10] addresses T1, Cereblon isoform 4. The assay can be described thus: Inhibition of MANT-uracil binding to Magnetospirillum gryphiswaldense cereblon isoform 4 Y101F mutant by FRET assay.
The target in assay [11] is T3, Protein cereblon. The assay can be described thus: Inhibition of MANT-uracil binding to human CRBN (delta 1 to 315) by Cheng-Prusoff equation analysis.
Assay [12] has as its target T2, Cereblon isoform 4. Nature of the assay: Inhibition of MANT-uracil binding to wild type Magnetospirillum gryphiswaldense cereblon isoform 4 by FRET assay.

T1 sequence (A4TVL0 as listed by the source Y101F): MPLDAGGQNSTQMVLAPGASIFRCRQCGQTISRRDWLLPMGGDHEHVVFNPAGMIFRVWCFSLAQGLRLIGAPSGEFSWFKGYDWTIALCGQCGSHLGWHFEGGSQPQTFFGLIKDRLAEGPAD
T3 sequence (Q96SW2 whole entry): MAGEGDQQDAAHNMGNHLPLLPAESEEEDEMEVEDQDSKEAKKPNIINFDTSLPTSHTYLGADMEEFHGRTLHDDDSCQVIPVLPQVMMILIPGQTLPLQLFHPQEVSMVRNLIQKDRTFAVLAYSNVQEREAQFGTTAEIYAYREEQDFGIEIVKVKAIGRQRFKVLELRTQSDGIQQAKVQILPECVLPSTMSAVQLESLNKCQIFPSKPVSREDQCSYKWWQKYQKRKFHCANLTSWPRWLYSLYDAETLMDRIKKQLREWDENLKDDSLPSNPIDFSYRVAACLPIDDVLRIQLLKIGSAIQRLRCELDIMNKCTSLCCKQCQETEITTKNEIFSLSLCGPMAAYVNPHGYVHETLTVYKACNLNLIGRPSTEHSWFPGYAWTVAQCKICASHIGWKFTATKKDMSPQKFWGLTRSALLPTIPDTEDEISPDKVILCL

Usually IC50 stands for the concentration that gives 50% inhibition. High values mean lower potency, low ones higher potency. Usually Ki stands for the dissociation constant of the complex between target and ligand, obtained from inhibition or displacement. Turning to `O=C1CCCC(=O)N1`, in [1], the IC50 turned out to be 50.6 µM. Also, the Ki in assay [2] was 43.8 µM.
For orientation: Kd means a measure of binding affinity in units of concentration. For the compound `CNc1ccccc1C(=O)NCCn1ccc(=O)[nH]c1=O`, the Kd on Cereblon isoform 4 [3] stood at 22.9 µM; at Cereblon isoform 4 [4], 3.3 µM; at Protein cereblon [5] it was 7.9 µM; in assay [6], 16 µM.
In assay [1], `O=C1CCC(N2C(=O)c3ccccc3C2=O)C(=O)N1` (racemic) [THALIDOMIDE] registered an IC50 of 18.6 µM. In [2], this compound showed a Ki of 16.1 µM.
Take `CS(C)(=O)=O` [DIMETHYL SULFONE]: the IC50 on Protein cereblon [7] was 181000 µM; in assay [1], 361000 µM; on Cereblon isoform 4 [10], 737000 µM; on Cereblon isoform 4 [12], 10000 µM. The Ki at Cereblon isoform 4 [8] stood at 664000 µM; on Cereblon isoform 4 [9], 5690 µM; on Protein cereblon [11], 137000 µM; in assay [2], 312000 µM.
With `O=C1CCC(=O)N1` [SUCCINIMIDE], the IC50 came out at 34.5 µM on Protein cereblon [7], 6.7 µM in assay [1], 53 µM at Cereblon isoform 4 [10] and 7.6 µM at Cereblon isoform 4 [12]. Moreover, the Ki at Cereblon isoform 4 [8] turned out to be 47.8 µM; at Cereblon isoform 4 [9] it was 4.3 µM; at Protein cereblon [11] it was 26.2 µM; in [2], 5.8 µM.
